The structures appear in SMILES notation.

The species named for the first assay is Mus musculus. The assay is described as follows: Inhibition of murine splenocyte proliferation. It is filed as functional. Put shortly:
(§1)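 Spleens from 8-week-old female BALB/c mice were made into single-cell suspensions and the red cells lysed (Tris/NH4Cl, pH 7.2). Cultured at 100 000 cells per well in complete T-cell medium with ConA 1 μg/mL and doubling-down dilutions of compound from 1 mM to 0.1 μM, 48 h at 37 °C, 5% CO2. Then 0.25 μCi [³H]-thymidine was added for 24 h and uptake counted; IC50 derived.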
The compound `CCCCCCCCC(=O)CC(=O)N[C@H]1CCOC1=O` showed a 50% inhibitory concentration (IC50) of 8.9 µM.
For the compound `CCCCCCCCCC(=O)CC(=O)N[C@@H](CCO)C(=O)OC`, half-maximal inhibition (IC50) required 53 µM. Compared with the last compound, the IC50 is about 6-fold higher.
`C=CCCCCCCCCC(=O)CC(=O)N[C@H]1CCOC1=O`: the half-inhibitory concentration (IC50) was determined as 7 µM.
Consider `CCCCCC(=O)CC(=O)N[C@H]1CCOC1=O`, for which inhibition was half-maximal at 400 µM (IC50).
Turning to `CCCCCCCC(=O)CC(=O)N[C@H]1CCOC1=O`, the 50% inhibitory concentration (IC50) amounted to 21 µM.
Regarding `CCCCCCCCCCCC(=O)CC(=O)N[C@H]1CCOC1=O`, half-maximal inhibition (IC50) required 6.3 µM.
Same read-out and setting: with `CCCCCCCCCC(=O)CC(=O)N[C@H]1CCOC1=O` the figure was 4 µM; with `CCCCCC(C)CCC(=O)CC(=O)N[C@H]1CCOC1=O` (some centres undefined), 5 µM; with `O=C(CCCCCCCCCCBr)CC(=O)N[C@H]1CCOC1=O`, 3 µM.
Still for that read-out and setting: with `CCCCCCCCCC(O)CC(=O)N[C@H]1CCOC1=O` (some centres undefined) the figure was 12.5 µM; with `CCCCCCCCCCCC(O)CC(=O)N[C@H]1CCOC1=O` (some centres undefined), 7 µM; with `CCCCCCCCCCCC(=O)N[C@H]1CCOC1=O`, 52 µM.
On the same count and under the same terms, with `COC(=O)CCCCCCCCCC(=O)CC(=O)N[C@H]1CCOC1=O` the figure was 60 µM.
Compound `O=C(CCCCCCCCCBr)CC(=O)N[C@H]1CCOC1=O` registered a half-maximal inhibitory concentration (IC50) of 6 µM.
The compound `CCCCCCCCCCC(=O)CC(=O)N[C@H]1CCOC1=O` returned an IC50 of 4.3 µM.
Compound `CCCCCCCCCC(=O)N[C@H]1CCOC1=O` returned an IC50 of 33 µM. Compared with the last compound, the IC50 is about 7.7-fold higher.
In turn, `CCCCCCCCCC(=O)CC(=O)NC1CCSC1=O` (centres undefined) yielded a half-inhibitory concentration (IC50) of 150 µM.
Take `O=C(CCCCCCCCCO)CC(=O)N[C@H]1CCOC1=O`: the 50% inhibitory concentration (IC50) was determined as 8 µM.
Still for that read-out and setting: with `CCC/C=C/CCCCCCC(=O)CC(=O)N[C@H]1CCOC1=O` the figure was 15 µM; with `CCCCCC/C=C\CCCC(=O)CC(=O)N[C@H]1CCOC1=O`, 17 µM.
Take `C=CCCCCCCCCCC(=O)CC(=O)N[C@H]1CCOC1=O`: the IC50 is 10 µM. This IC50 is about 1.7-fold lower than that of the compound before.
On to `CCCCCCCCCCC(=O)N[C@H]1CCOC1=O`, for which the IC50 is 90 µM.

The species entered for the next assay is Mus musculus. The assay is described as follows: Inhibition of murine splenocyte proliferation; Not active. The class given is functional. Put shortly: as §1
Consider `CCCCCCCCCC(=O)CC(N)=O`, for which the concentration for half-maximal inhibition (IC50) entry is reported as “Not Active”.
Same read-out and setting: with `O=C(O)CCCCCCCCCCC(=O)CC(=O)N[C@H]1CCOC1=O` the entry was “Not Active”.

As usually defined, the IC50 is the concentration that inhibits the measured activity by half. A high value points to lower potency.
